The source made the active and inactive calls. The calls are words filed in the database; no cut-off is given here.
Assays:
[1] = target: T1, Cathepsin K (Mus musculus) (UniProt P55097); assay: Inhibition of cathepsin K in mouse Primary chondrocytes derived after 2 passages at 1 uM after 24 hrs by Coomassie blue staining-based zymography assay; format: cell-based
T1 sequence (whole entry): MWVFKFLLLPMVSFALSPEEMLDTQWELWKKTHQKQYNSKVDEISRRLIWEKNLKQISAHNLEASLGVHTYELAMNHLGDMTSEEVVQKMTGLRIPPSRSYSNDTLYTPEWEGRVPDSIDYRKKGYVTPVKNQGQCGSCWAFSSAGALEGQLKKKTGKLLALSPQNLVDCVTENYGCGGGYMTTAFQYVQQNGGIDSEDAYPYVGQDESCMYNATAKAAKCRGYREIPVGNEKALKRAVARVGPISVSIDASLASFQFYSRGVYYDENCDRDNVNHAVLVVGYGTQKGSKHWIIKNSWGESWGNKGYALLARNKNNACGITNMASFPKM
Summary of the method: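 Chondrocyte lysates in pH 7.5 extraction buffer. Equal protein resolved on 12% SDS gels containing 2 mg/mL gelatin. Renatured in Tris/glycerol, then developed in pH 6.0 100 mM sodium phosphate with 1 mM EDTA and 2 mM DTT. After 30 min, buffer exchanged for fresh buffer with 0.1% DMSO ± inhibitor for 24 h at 37 °C. Coomassie stain and destain; lysis zones indicate activity.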

[2] = target: Matrix metalloproteinase-9 (Mus musculus) (UniProt P41245); assay: Inhibition of MMP9 in mouse Primary chondrocytes derived after 2 passages at 1 uM after 24 hrs by Coomassie blue staining-based zymography assay; format: cell-based
Matrix metalloproteinase-9 (Mus musculus), sequence (P41245 whole entry): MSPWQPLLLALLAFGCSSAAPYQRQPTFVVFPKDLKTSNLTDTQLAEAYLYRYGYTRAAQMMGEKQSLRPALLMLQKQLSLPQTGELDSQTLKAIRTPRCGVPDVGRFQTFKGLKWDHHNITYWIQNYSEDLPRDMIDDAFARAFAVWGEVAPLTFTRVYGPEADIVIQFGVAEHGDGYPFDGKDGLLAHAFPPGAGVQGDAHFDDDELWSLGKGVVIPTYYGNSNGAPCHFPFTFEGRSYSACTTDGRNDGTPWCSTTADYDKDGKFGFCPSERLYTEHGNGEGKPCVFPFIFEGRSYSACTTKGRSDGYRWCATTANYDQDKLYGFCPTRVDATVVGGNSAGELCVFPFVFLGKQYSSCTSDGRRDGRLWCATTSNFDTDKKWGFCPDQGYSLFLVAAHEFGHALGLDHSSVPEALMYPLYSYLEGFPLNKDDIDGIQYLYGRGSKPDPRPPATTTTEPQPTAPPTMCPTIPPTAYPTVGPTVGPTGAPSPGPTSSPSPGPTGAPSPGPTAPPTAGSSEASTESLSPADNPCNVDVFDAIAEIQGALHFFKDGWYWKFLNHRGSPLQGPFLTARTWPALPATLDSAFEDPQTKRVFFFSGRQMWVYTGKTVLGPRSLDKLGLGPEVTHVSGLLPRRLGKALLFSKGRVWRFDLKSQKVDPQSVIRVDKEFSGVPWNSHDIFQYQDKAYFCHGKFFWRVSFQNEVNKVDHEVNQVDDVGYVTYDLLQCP
Summary of the method: (§1)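 Gelatin zymography of extracellular medium from primary mouse chondrocytes. Medium collected in pH 7.5 Tris/EGTA/Triton extraction buffer, and equal protein run on 8% SDS gels with 1.2 mg/mL gelatin. Renatured in Tris/20% glycerol (2 × 45 min), then pH 7.4 Tris/NaCl/5 mM CaCl2 buffer. After 30 min, fresh buffer with 0.1% DMSO ± inhibitor for 24 h at 37 °C. Coomassie stained; clear bands scored. Triplicate.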

[3] = target: T1, Cathepsin K (Mus musculus); assay: Inhibition of cathepsin K in mouse Primary chondrocytes derived after 2 passages at 0.1 to 1 uM using Z-GPR-4MbetaNA as substrate by fluorescence assay relative to control; format: cell-based
Summary of the method: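 Lysates of passaged primary chondrocytes in zymography extraction buffer. Incubated with Z-GPR-4MβNA (1 mg/mL), and released 4MβNA captured with 10 μM 5-nitrosalicylaldehyde. Fluorescence read at ex 488/em 525 nm, at least three reads per condition. Activity taken as (control − sample fluorescence) normalized to Bradford protein. Three independent experiments in triplicate.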

[4] = target: 72 kDa type IV collagenase (Mus musculus) (UniProt P33434); assay: Inhibition of MMP2 in mouse Primary chondrocytes derived after 2 passages at 1 uM after 24 hrs by Coomassie blue staining-based zymography assay; format: cell-based; summary of the method: as §1
72 kDa type IV collagenase (Mus musculus), sequence (P33434 whole entry): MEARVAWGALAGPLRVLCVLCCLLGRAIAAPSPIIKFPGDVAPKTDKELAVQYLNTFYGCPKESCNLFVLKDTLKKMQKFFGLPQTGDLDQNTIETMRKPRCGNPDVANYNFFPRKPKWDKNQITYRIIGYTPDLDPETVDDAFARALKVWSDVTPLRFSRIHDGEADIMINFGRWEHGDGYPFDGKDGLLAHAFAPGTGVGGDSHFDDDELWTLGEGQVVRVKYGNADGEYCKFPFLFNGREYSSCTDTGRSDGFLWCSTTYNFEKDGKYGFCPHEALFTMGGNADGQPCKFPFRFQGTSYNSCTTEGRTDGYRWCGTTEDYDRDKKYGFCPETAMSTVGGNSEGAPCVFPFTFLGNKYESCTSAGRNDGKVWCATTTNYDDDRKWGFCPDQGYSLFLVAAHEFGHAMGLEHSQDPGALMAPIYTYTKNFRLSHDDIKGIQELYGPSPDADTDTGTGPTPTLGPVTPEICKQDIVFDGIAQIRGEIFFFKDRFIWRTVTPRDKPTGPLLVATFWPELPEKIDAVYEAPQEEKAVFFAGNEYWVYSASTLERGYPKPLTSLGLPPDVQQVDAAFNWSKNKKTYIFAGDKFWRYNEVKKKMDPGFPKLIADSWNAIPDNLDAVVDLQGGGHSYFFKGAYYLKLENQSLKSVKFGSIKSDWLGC

[5] = Cytotoxicity against mouse MOVAS1 cells assessed as reduction in cell viability at 0.001 to 5 uM after 3 days by MTT assay; format: cell-based; settings: 72 h
Summary of the method: (§2)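 Cells plated at 60000/well (primary chondrocytes from epiphyseal cartilage of 5-6 day-old SWISS mice) or 100 000/well (MG-63, MOVAS cell lines). Grown in DMEM with 10% FBS plus penicillin/streptomycin, with or without inhibitor, for 3 days up to confluence. MTT 0.125 mg/mL final for 4 h, then DMSO solubilization and A570 read. Normalized to 0.1% DMSO control as 100%. Three sample pools, each in triplicate (n = 9).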

Mus musculus [6] = organism: Mus musculus; assay: Inhibition of aggrecanase in mouse Primary chondrocytes derived after 2 passages assessed as effect on measuring sGAG content at 1 uM by Alcian blue staining-based assay; format: cell-based
Summary of the method: (§3)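 Passaged primary chondrocytes cultured ± inhibitor. Washed in PBS, fixed in 4% formaldehyde for 30 min at RT, then stained 30 min with 1% Alcian blue in 0.1 N HCl. Dye extracted with 33% isopropanol in 4.0 mol/L GnCl and A595 measured. Three independent experiments in triplicate.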

Cathepsin K = target: T2, Cathepsin K (Homo sapiens, UniProt P43235); assay: Inhibition of recombinant His-tagged human cathepsin K expressed in Escherichia coli
T2 sequence (P43235 whole entry): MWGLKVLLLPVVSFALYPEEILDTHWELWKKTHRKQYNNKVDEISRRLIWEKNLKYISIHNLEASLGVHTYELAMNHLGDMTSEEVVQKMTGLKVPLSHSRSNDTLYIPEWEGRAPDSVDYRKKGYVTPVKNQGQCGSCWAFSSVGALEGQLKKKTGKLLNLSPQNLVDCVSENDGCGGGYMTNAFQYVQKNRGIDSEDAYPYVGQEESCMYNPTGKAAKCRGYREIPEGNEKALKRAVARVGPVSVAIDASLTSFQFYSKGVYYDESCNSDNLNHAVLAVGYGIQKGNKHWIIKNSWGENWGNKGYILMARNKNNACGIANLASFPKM

MG-63 = assay: Cytotoxicity against human MG63 cells assessed as reduction in cell viability at 0.001 to 5 uM after 3 days by MTT assay; format: cell-based; settings: mg-63, 72 h; summary of the method: as §2
Cathepsin S = Cathepsin S (Homo sapiens, UniProt P25774); assay: Inhibition of recombinant human cathepsin S expressed in Escherichia coli
Cathepsin S, sequence (P25774 whole entry): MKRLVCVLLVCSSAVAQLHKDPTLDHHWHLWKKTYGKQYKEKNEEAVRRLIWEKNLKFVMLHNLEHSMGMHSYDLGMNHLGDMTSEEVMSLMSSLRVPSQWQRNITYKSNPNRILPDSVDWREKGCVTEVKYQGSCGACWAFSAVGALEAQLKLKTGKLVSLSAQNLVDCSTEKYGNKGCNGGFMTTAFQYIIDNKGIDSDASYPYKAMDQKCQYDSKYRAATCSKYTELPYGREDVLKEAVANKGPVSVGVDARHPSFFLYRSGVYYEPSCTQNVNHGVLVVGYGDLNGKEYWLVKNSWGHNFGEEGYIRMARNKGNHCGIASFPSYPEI

Mus musculus [7] = organism: Mus musculus; assay: Inhibition of aggrecanase in mouse Primary chondrocytes derived after 1 passages assessed as effect on measuring sGAG content at 1 uM by Alcian blue staining-based assay; format: cell-based; summary of the method: as §3
[8] = Cytotoxicity against mouse Primary chondrocytes assessed as reduction in cell viability at 0.001 to 5 uM after 3 days by MTT assay; settings: 72 h; summary of the method: as §2
Procathepsin L = Procathepsin L (Homo sapiens, UniProt P07711); assay: Inhibition of human liver cathepsin L
Procathepsin L, sequence (P07711 whole entry): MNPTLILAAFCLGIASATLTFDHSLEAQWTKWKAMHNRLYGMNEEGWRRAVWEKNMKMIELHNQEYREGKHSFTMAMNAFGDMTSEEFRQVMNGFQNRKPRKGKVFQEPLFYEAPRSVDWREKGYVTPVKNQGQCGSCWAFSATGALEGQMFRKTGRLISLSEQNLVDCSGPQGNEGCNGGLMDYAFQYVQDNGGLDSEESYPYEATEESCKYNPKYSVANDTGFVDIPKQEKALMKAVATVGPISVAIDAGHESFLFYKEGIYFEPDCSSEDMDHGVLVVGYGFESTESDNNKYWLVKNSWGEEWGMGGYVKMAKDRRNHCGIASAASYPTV

Mus musculus [9] = organism: Mus musculus; assay: Inhibition of aggrecanase in mouse Primary chondrocytes derived after 0 passages assessed as effect on measuring sGAG content at 1 uM by Alcian blue staining-based assay; format: cell-based

SMILES | inhibition [1] | inhibition [2] | inhibition [3] [%] | inhibition [4] | Activity [5] | inhibition (Mus musculus [6]) | IC50 (Cathepsin K) [nM] | Ki (Cathepsin K) [nM] | Activity (MG-63) | IC50 (Cathepsin S) [nM] | Ki (Cathepsin S) [nM] | inhibition (Mus musculus [7]) | Activity [8] | IC50 (Procathepsin L) [nM] | Ki (Procathepsin L) [nM] | inhibition (Mus musculus [9])
CC(C)(F)C[C@H](N[C@@H](c1ccc(-c2ccc(S(C)(=O)=O)cc2)cc1)C(F)(F)F)C(=O)NC1(C#N)CC1 | Active | inactive | 19 to 30 | inactive | – | – | – | – | – | – | – | – | – | – | – | –
CC(C)CC(C(=O)N(C)N(C)C#N)c1cccc(-c2ccc(S(C)(=O)=O)cc2)c1 (racemic) | Active | inactive | 30 to 40 | inactive | Non-Toxic | inactive | 15 | 7.21 | Non-Toxic | 1020 | 735 | inactive | Non-Toxic | 2710 | 406 | inactive

Reference: ChEMBL document CHEMBL4368938, “Design, synthesis and biological evaluation of inhibitors of cathepsin K on dedifferentiated chondrocytes” (Bioorg Med Chem, 2019)
